# Screening data as filed in PubChem.
# This is a sample that favours compounds with a hit; in the whole collection about 3.4% have one here.
# MEKK3 PB1 HTS = MEKK3-MEK5 PB1 interaction, increase or decrease | Q99759 | bead-based flow cytometry, Alexa488-MEK5 binding to MEKK3; actives lie on both sides; 0 = blocked by unlabeled MEK5, 100 = vehicle | binding response (% of control), % at 10 µM | 1.4% of 290,000 active;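 active = binding response more than 3 SD above or below the average of its plate-row segment, actives on both sides; inconclusive = wells at one plate position flagged as instrument error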;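 also: Alexa488 bead fluorescence after subtracting the streptavidin-only scavenger bead signal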
# Target sequence (Q99759 whole entry, looked up): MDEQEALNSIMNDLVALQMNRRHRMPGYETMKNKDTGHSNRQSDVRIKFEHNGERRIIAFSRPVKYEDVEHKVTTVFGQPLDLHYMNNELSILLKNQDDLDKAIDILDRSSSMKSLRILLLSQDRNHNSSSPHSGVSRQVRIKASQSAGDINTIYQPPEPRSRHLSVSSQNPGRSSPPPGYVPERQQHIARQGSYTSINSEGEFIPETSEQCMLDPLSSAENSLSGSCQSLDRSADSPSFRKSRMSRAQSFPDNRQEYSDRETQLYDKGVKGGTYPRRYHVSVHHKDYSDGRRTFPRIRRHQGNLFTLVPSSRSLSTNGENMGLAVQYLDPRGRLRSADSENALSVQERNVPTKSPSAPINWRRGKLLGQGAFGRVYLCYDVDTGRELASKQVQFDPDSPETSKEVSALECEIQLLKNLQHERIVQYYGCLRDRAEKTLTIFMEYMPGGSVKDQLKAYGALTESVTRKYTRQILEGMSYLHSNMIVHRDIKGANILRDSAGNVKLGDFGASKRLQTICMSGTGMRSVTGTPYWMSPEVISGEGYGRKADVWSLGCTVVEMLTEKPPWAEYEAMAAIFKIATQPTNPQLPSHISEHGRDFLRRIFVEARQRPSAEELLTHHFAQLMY
# MEKK2 WT-MEK5 = raises or lowers MEK5 binding to wildtype human MEKK2 PB1 domain. bead flow cytometry, Alexa488-MEK5 binding to MEKK2 WT; actives lie on both sides. AID 1531. binding response (% of control), % at 10 µM. 1.1% of 290,000 active. Q9Y2U5; in the data active = binding response below about 67% or above about 130%; inconclusive = no clear call, values can overlap the other calls; inactive = in between
# MEKK2mut PB1 HTS = signal of MEK5 binding to mutant human MEKK2 PB1 domain. AID 1530. 0.35% of 290,000 active. bead flow cytometry, Alexa488-MEK5 binding to MEKK2 mutant. percent response, % at 10 µM; in the data active = percent response above about 24%, passing the limit was not always enough
# VIM-2 inhibitor = inhibitors of Pseudomonas aeruginosa VIM-2 metallo-beta-lactamase; 0.89% of 290,000 active; purified VIM-2, nitrocefin hydrolysis, epi-absorbance fluorescence; inhibition, % at 5.6 µM;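 active = inhibition above the mean of all tested compounds plus 3 SD, cutoff set per screening run, cut at about 7.5% in these data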;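 also: red hydrolysis product quenches plate fluorescence so inhibitors raise well fluorescence; 0% = enzyme with DMSO and 100% = DMSO without enzyme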
# IMP-1 inhibitor = blocks Pseudomonas aeruginosa IMP-1 metallo-beta-lactamase; purified IMP-1, nitrocefin hydrolysis, epi-absorbance fluorescence; 0.45% of 290,000 active; inhibition, % at 5.6 µM; AID 1556;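 active = inhibition above the mean plus 3 SD of all compounds in the same screening run, cut at about 4.5% in these data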;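 also: 0% = IMP-1 with DMSO and 100% = DMSO wells lacking enzyme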
#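 System: purified IMP-1; amount: IMP-1 0.2 nM before substrate addition; compound: single dose, 5.6 µM; times: 25 °C, 15 min preincubation, 25 min reaction; signal: Epi-absorbance via hydrolysed-nitrocefin quenching of white-plate fluorescence, 480/530 nm, EDTA stop; benchmarks: DMSO with and without IMP-1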
# Starred values were filed as active, the others as inactive; ? = inconclusive; / = no result given; [ ] = dose if it differs, or a comment.
SMILES,MEKK3 PB1 HTS,MEKK2 WT-MEK5,MEKK2mut PB1 HTS,VIM-2 inhibitor,IMP-1 inhibitor
CC1=C(C#N)C(/C=N/OCc2ccc(Cl)cc2)CC(=O)N1 (stereo not drawn),98,94,-5,8.8*,-2
CCC1CCCCN1CCCNC(=O)c1c(O)nc2c(C)cccn2c1=O (stereo not drawn),101,104,0,9.6*,-1
CC1CCC(C(C)C)C(OCC(O)C[N+]2(C)CCCCC2)C1 (stereo not drawn),94,85,-12,0,0
CS(=O)(=O)Nc1cccc(C2=NN(S(=O)(=O)c3ccc(F)cc3)C(c3cccs3)C2)c1 (stereo not drawn),103,7.0*,6,-3,-4
Cc1cc(NC(=O)c2cc([N+](=O)[O-])ccc2Cl)no1,104,104,-2,-1,-2
CCCCc1cc2c(cn1)=C(OC(=O)c1cnc3ccccc3n1)C(C)(OC(=O)CC)C(=O)C=2 (stereo not drawn),119,143*,3,/,/
CC(=O)N1CCCC1(C(=O)O)c1ccccc1 (stereo not drawn),100,-3.0*,2,-2,-2
O=C(Nc1ccc(Oc2ccc(C(F)(F)F)cn2)c(Cl)c1)C1CC1,104,98,-9,-3,-2
CCOC(=O)c1c(C)[nH]c(C)c1C(=O)COC(=O)/C=C/c1ccc(OC(F)F)cc1,100,96,9,-2,-2
Cn1cc(/C=C2\SC(=S)N(NC(=O)c3cccc(Cl)c3)C2=O)c2ccccc21,88,48*[inhibitor],-9,-2,-3
O=S(=O)(Nc1nc2ccccc2nc1NCc1ccco1)c1ccc(F)cc1,102,100,3,-4,-4
COc1ccc(Cl)cc1N/C(N)=N/c1nc(CSc2ccc(C)cc2)cc(=O)[nH]1,104,103,2,-2,-3
COc1ccc(CCN(C)C(=O)Cc2ccc(-c3ccccc3)cc2)cc1OC,103,98,3,-2,8.5*
Cc1ccc(C(C)C)c(OCC(=O)Nc2ccc3c(c2)nc(CCN2CCCCC2)n3C)c1,103,141*,12,-2,-4
CCCN1CCN(CCCNC(=O)c2cc3c(=O)[nH]c4ccccc4c3s2)CC1,104,112,7,10*,-2
N#Cc1c(=O)c2nc(NCc3ccccc3)ncc2n2ccccc12,105,103,4,1,0
Cc1ccc(Cc2c(C)nc3nc(SCC(=O)NCCCN4CCCC4)nn3c2C)cc1,109,147*,21,-2,-4
CNc1ccc(Br)cc(C(=O)/C=C/c2cccc(OC)c2)c1=O,90,78,-7,1,10*
COCCn1c(C)cc(C(=O)CSc2cc(C)c3ccccc3n2)c1C,102,105,14,0,5.7*
O=c1c2ccccc2ncn1-c1ccc(Cl)c(Cl)c1,104,107,2,-3,-3
O=C(c1ccc(F)cc1)N(Cc1cccs1)C1CCS(=O)(=O)C1 (stereo not drawn),2.0*[inhibitor],0.0*[inhibitor],-18,0,-1
COc1ccccc1CNC(=O)c1cc(C(C)C)nc2ccccc12,101,100,-1,-1,-1
CCOC(=O)Cc1c(Sc2ccccc2)c2ccccc2n1C,103,117,15,-3,0
NC(=O)c1cnn2c(C(F)(F)F)cc(-c3ccccc3)nc12,99,98,-2,1,-2
O=c1nc2c(O)cccn2c2c1c(=O)[nH]c1ccccc12,98,103,0,5,8.3*
SMILES,MEKK3 PB1 HTS,MEKK2 WT-MEK5,MEKK2mut PB1 HTS,VIM-2 inhibitor,IMP-1 inhibitor
CCc1cc(CNC(=O)c2ccc(OC3CCN(CCc4ccccc4)CC3)cc2)on1,98,102,0,-2,13*
O=C(Oc1ccccc1)c1c(Cl)cccc1P(=O)(O)O,103,101,4,8.5*,1
CCCCN(C)CCNC(=O)c1cc(-c2cccnc2)nc2ccc(S(=O)(=O)N3CCC(C)CC3)cc12,103,136*,14,-2,-3
CS(=O)(=O)Nc1ccc(-c2n[nH]c(=S)n2-c2ccccc2)cc1,105,105,2,8.2*,-3
CC12CN3CC(C)(CN(C1)C3c1ccc(Cl)cc1)C2 (stereo not drawn),93,93,-12,-1,-1
CN(C(=O)c1c(Br)cnn1C)C12CC3CC(CC(C3)C1)C2,144*,109,0,-1,-3
COc1ccc(C)cc1NC(=O)CCC(=O)Nc1ccc2nc(N3CCN(C)CC3)cc(C)c2c1,/,/,/,-3,-2
CC(C)n1nccc1NC(=O)Nc1ccccc1,102,98,-1,0,9.1*
Cc1cc(=O)oc(C)c1C(=O)OCC(=O)c1ccc(Cl)c(Cl)c1,105,101,0,1,5.3*
CC1(C)N=C(SCC(=O)Nc2ccc(Cl)cc2)C(c2ccccc2)=N1,96,100,0,-4,-3
N=C1C(c2ccc(Br)cc2)=C(O)C2CCc3ccccc3N12 (stereo not drawn),102,105,5,-2,-1
CCOc1ccc(N2C(=O)Nc3ccccc3C2(O)C(=O)NCc2ccc(C)cc2)cc1 (stereo not drawn),91,86,-13,0,-2
COc1ccc(-c2nnn(CC(=O)NCc3ccccc3)n2)cc1OC,84,96,0,-5,-2
CCOC(=O)/C(=C/C=C1\Sc2cc(OCC)c(OCC)cc2N1CC)C(C)=O,68,52,-46,7,6.2*
N#C/C=C1/NC(=O)c2ccccc2S1,87,95,-4,9.1*,0
CCOc1c(Br)cc(CNCc2cccs2)cc1OC,99,100,26,-1,-4
C=CCC(NC(C)c1ccccc1)c1ccco1 (stereo not drawn),104,106,15,2,8.4*
O=C(O)COc1ccc(Br)cc1/C=C1/SC(=O)N(CC(=O)N2CCCC2)C1=O,101,100,15,-1,43*
Cc1nc(C#N)c(N/N=C/c2cccc(Cl)c2)o1,112,103,-3,0,-4
Cc1c(CCC(=O)NCCCn2ccnc2)c(=O)oc2c(C)c3oc4c(c3cc12)CCCC4,100,113,5,9.6*,-3
COc1ccc(-c2cc(C(=O)Nc3cc(Br)ccc3O)no2)cc1,105,103,7,0,52*
Cn1nc(C(F)(F)F)c(-c2ccccc2)c1NC(=O)c1nccnc1C(=O)O,92,92,-12,-1,-1
COc1ccccc1N1CCN(C(=O)c2cc3c(=O)n(C)c4ccccc4c3n2C)CC1,84,84,-6,8.8*,-2
CC(=O)Nc1ccc(S(=O)(=O)c2ccc(N)cc2)cc1,106,105,4,-1,-2
O=C(c1ccc2c(c1)N(Cc1ccccc1)C(=O)c1ccccc1S2)N1CCCC1,99,99,5,3,-1
COc1ccccc1NC(=O)N1CCOCC1,102,98,2,-2,-4
O=C(Cn1cnc2ccccc21)N/N=C/c1ccccc1,98,91,-6,-1,-2
